Activity calls are given as the source filed them. The rule behind the calls is not given here.
How the values were obtained:
DU-145 [1] = assay: Potency index, ratio of curcumin IC50 to compound IC50 for human DU145 cells; type: functional
PC-3 [2] = assay: Induction of apoptosis in human PC3 cells assessed as nuclear fragmentation at 2.5 to 5 uM after 48 hrs by DAPI staining based fluorescence microscopic method; type: functional, cell-based
Summary of the method: (§1)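 PC-3 cells were seeded at 25,000 per well and adhered overnight, then exposed 48 h. Cells were fixed in 4% neutral buffered formalin for 20 min and permeabilized with 0.2% Triton X for 5 min. DAPI (1 mg/mL) staining ran 10 min at room temperature, followed by fluorescence microscopy (ex 350, em 460 nm) at 200×.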

PC-3 [3] = assay: Induction of apoptosis in human PC3 cells assessed as horse shoe shaped nuclei at 2.5 to 5 uM after 48 hrs by acridine orange/ethidium bromide staining based fluorescence microscopic method; type: functional, cell-based
Summary of the method: (§2)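 PC-3 cells were plated at 25,000 per well, grown 24 h, then exposed 48 h. Cells were PBS-washed, stained with acridine orange and ethidium bromide ([…]), and imaged immediately by fluorescence microscopy (ex 488, em 550 nm) at 200×.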

4T1 = assay: Antiproliferative activity against mouse 4T1 cells after 48 hrs by MTT assay; type: functional, cell-based; conditions: 4T1, 48 h
Summary of the method: (§3)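 MTT read-out. Cells were seeded at 5 × 10^3 per well in DMEM or RPMI with 10% FBS and grown 24 h at 37 °C in CO2. Compound dilutions in medium, with vehicle control, were then added for 48 h. MTT (0.5 mg/mL in medium) was given for 4 h, formazan was dissolved in DMSO, and A570 was read. IC50 was taken from concentration–response curves as mean ± SD of three experiments run in triplicate.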

HGC-27 = assay: Antiproliferative activity against human HGC27 cells after 48 hrs by MTT assay; type: functional, cell-based; conditions: HGC-27, 48 h; summary of the method: as §3
PC-3 [4] = assay: Induction of apoptosis in human PC3 cells assessed as chromatin condensation at 2.5 to 5 uM after 48 hrs by acridine orange/ethidium bromide staining based fluorescence microscopic method; type: functional, cell-based; summary of the method: as §2
Sus scrofa = organism: Sus scrofa; assay: Inhibition of porcine brain tubulin polymerization assessed as reduction in incorporation of fluorescent reporter at 10 uM by fluorescence based assay relative to control
Summary of the method: (§4)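 Cell-free mix contained porcine brain tubulin (2 mg/mL) in 80 mM PIPES pH 6.9 with 2.0 mM MgCl2, 0.5 mM EGTA, 1.0 mM GTP and glycerol, with or without compound. Polymerization was tracked as a time-dependent fluorescence rise from reporter incorporation (ex 360, em 440 nm), with nocodazole as positive control. Inhibition was scored versus the untreated control. For IC50, the concentration giving 50% inhibition of assembly was used.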

PC-3 [5] = assay: Induction of apoptosis in human PC3 cells assessed as cell membrane blebbing at 2.5 to 5 uM after 48 hrs by acridine orange/ethidium bromide staining based fluorescence microscopic method; type: functional; summary of the method: as §2
BT-549 [6] = assay: Potency index, ratio of curcumin IC50 to compound IC50 for human BT549 cells; type: functional
RWPE-1 = assay: Antiproliferative activity against human RWPE1 cells after 48 hrs by MTT assay; type: cell-based; conditions: RWPE-1, 48 h; summary of the method: as §3
PC-3 [7] = assay: Potency index, ratio of curcumin IC50 to compound IC50 for human PC3 cells; type: functional
PC-3 [8] = assay: Cell cycle arrest in human PC3 cells assessed as accumulation at subG1 phase at 2.5 uM after 24 hrs by propidium iodide staining based flow cytometry (reference value: 4.29 to 7.23%); type: functional
Summary of the method: (§5)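 PC-3 cells were seeded at 1 × 10^5 cells/mL, attached 24 h, then treated 24 h. Cells were fixed overnight in 70% ethanol in PBS. Staining used propidium iodide ([…]) with RNase A ([…]) and 0.1% Triton X-100 for 30 min at 37 °C in the dark. About 10,000 events per sample were acquired by flow cytometry.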

HeLa = assay: Antiproliferative activity against human HeLa cells after 48 hrs by MTT assay; type: functional, cell-based; summary of the method: as §3
PC-3 [9] = assay: Induction of apoptosis in human PC3 cells assessed as nuclear shrinkage at 2.5 to 5 uM after 48 hrs by DAPI staining based fluorescence microscopic method; type: functional, cell-based; summary of the method: as §1
PC-3 [10] = assay: Induction of mitochondrial membrane potential loss in human PC3 cells assessed as ratio of green to red fluorescence at 5 uM after 24 hrs by JC1 staining based spectrofluorometric method (reference value: 0.103); type: functional
PC-3 [11] = assay: Cell cycle arrest in human PC3 cells assessed as accumulation at G0/G1 phase at 5 uM after 24 hrs by propidium iodide staining based flow cytometry (reference value: 65.04 to 76.95%); type: functional; summary of the method: as §5
PC-3 [12] = assay: Cell cycle arrest in human PC3 cells assessed as accumulation at G2/M phase at 5 uM after 24 hrs by propidium iodide staining based flow cytometry (reference value: 12.2 to 24.74%); type: functional; summary of the method: as §5
DU-145 [13] = assay: Antiproliferative activity against human DU145 cells after 48 hrs by MTT assay; type: functional, cell-based; conditions: DU-145, 48 h; summary of the method: as §3
MDA-MB-231 [14] = assay: Antiproliferative activity against human MDA-MB-231 cells after 48 hrs by MTT assay; type: functional, cell-based; conditions: MDA-MB-231, 48 h; summary of the method: as §3
PC-3 [15] = assay: Antiproliferative activity against human PC3 cells after 48 hrs by MTT assay; type: functional, cell-based; conditions: PC-3, 48 h; summary of the method: as §3
PC-3 [16] = assay: Induction of apoptosis in human PC3 cells assessed as pyknotic nuclei at 2.5 to 5 uM after 48 hrs by DAPI staining based fluorescence microscopic method; type: functional, cell-based; summary of the method: as §1
PC-3 [17] = assay: Cell cycle arrest in human PC3 cells assessed as accumulation at S phase at 2.5 uM after 24 hrs by propidium iodide staining based flow cytometry (reference value: 3.3 to 5.58%); type: functional; summary of the method: as §5
PC-3 [18] = assay: Induction of apoptosis in human PC3 cells assessed as horse shoe shaped nuclei at 2.5 to 5 uM after 48 hrs by DAPI staining based fluorescence microscopic method; type: functional, cell-based; summary of the method: as §1
BT-549 [19] = assay: Antiproliferative activity against human BT549 cells after 48 hrs by MTT assay; type: functional, cell-based; conditions: BT-549, 48 h; summary of the method: as §3
MDA-MB-231 [20] = assay: Potency index, ratio of curcumin IC50 to compound IC50 for human MDA-MB-231 cells; type: functional
[21] = Inhibition of porcine brain tubulin polymerization assessed as reduction in incorporation of fluorescent reporter by fluorescence based assay; set-up: species or system Sus scrofa; summary of the method: as §4
PC-3 [22] = assay: Induction of apoptosis in human PC3 cells assessed as destructive fragmentation of nuclei at 2.5 to 5 uM after 48 hrs by acridine orange/ethidium bromide staining based fluorescence microscopic method; type: functional, cell-based; summary of the method: as §2
PC-3 [23] = assay: Induction of apoptosis in human PC3 cells assessed as chromatin condensation at 2.5 to 5 uM after 48 hrs by DAPI staining based fluorescence microscopic method; type: functional, cell-based; summary of the method: as §1
PC-3 [24] = assay: Cell cycle arrest in human PC3 cells assessed as accumulation at subG1 phase at 5 uM after 24 hrs by propidium iodide staining based flow cytometry (reference value: 4.29 to 7.23%); type: functional; summary of the method: as §5
PC-3 [25] = assay: Cell cycle arrest in human PC3 cells assessed as accumulation at G0/G1 phase at 2.5 uM after 24 hrs by propidium iodide staining based flow cytometry (reference value: 65.04 to 76.95%); type: functional; summary of the method: as §5
A549 = assay: Antiproliferative activity against human A549 cells after 48 hrs by MTT assay; type: functional, cell-based; conditions: A549, 48 h; summary of the method: as §3
PC-3 [26] = assay: Cell cycle arrest in human PC3 cells assessed as accumulation at S phase at 5 uM after 24 hrs by propidium iodide staining based flow cytometry (reference value: 3.3 to 5.58%); type: functional; summary of the method: as §5
PC-3 [27] = assay: Cell cycle arrest in human PC3 cells assessed as accumulation at G2/M phase at 2.5 uM after 24 hrs by propidium iodide staining based flow cytometry (reference value: 12.2 to 24.74%); type: functional; summary of the method: as §5
PC-3 [28] = assay: Cell cycle arrest in human PC3 cells assessed as accumulation at G2/M phase at 10 uM after 24 hrs by propidium iodide staining based flow cytometry (reference value: 12.2 to 24.74%); type: functional; summary of the method: as §5
PC-3 [29] = assay: Cell cycle arrest in human PC3 cells assessed as accumulation at G0/G1 phase at 10 uM after 24 hrs by propidium iodide staining based flow cytometry (reference value: 65.04 to 76.95%); type: functional; summary of the method: as §5
PC-3 [30] = assay: Cell cycle arrest in human PC3 cells assessed as accumulation at S phase at 10 uM after 24 hrs by propidium iodide staining based flow cytometry (reference value: 3.3 to 5.58%); type: functional; summary of the method: as §5
PC-3 [31] = assay: Cell cycle arrest in human PC3 cells assessed as accumulation at subG1 phase at 10 uM after 24 hrs by propidium iodide staining based flow cytometry (reference value: 4.29 to 7.23%); type: functional; summary of the method: as §5

Row | SMILES | Ratio IC50 (DU-145 [1]) | Activity (PC-3 [2]) | Activity (PC-3 [3]) | IC50 (4T1) | IC50 (HGC-27) | Activity (PC-3 [4]) | inhibition (Sus scrofa) | Activity (PC-3 [5]) | Ratio IC50 (BT-549 [6]) | IC50 (RWPE-1) | Ratio IC50 (PC-3 [7]) | Activity (PC-3 [8]) | IC50 (HeLa) | Activity (PC-3 [9]) | Ratio (PC-3 [10]) | Activity (PC-3 [11]) | Activity (PC-3 [12]) | IC50 (DU-145 [13]) | IC50 (MDA-MB-231 [14]) | IC50 (PC-3 [15]) | further results
1 | COc1ccc(OC)c(/C=C/C(=O)/C=C/c2c[nH]c3ccccc23)c1 | 3.7 | Active | Active | 16.1 µM | 5.21 µM | Active | 51.7% | Active | 2.9 | 18.6 µM | 1.9 | 0.6% | 6.59 µM | Active | 0.135 | 41.11% | 55.93% | 7.71 µM | 6.02 µM | 6.34 µM | Activity (PC-3 [16]): Active; Activity (PC-3 [17]): 2.43%; Activity (PC-3 [18]): Active; IC50 (BT-549 [19]): 8.34 µM; Ratio IC50 (MDA-MB-231 [20]): 2.6; IC50 [21]: 10.2 µM; Activity (PC-3 [22]): Active; Activity (PC-3 [23]): Active; Activity (PC-3 [24]): 1.31%; Activity (PC-3 [25]): 38.65%; IC50 (A549): 19 µM; Activity (PC-3 [26]): 1.36%; Activity (PC-3 [27]): 57.54%
2 | COc1cc(/C=C/C(=O)/C=C/c2c[nH]c3ccccc23)cc(OC)c1OC | 3.2 | Active | Active | 9.79 µM | 8.65 µM | Active | 57.3% | Active | 2.8 | 6.42 µM | 3.9 | 4.74% | 3.31 µM | Active | 0.132 | 58.52% | 29.87% | 8.92 µM | 11.4 µM | 3.15 µM | Activity (PC-3 [28]): 31.42%; Activity (PC-3 [29]): 51.68%; Activity (PC-3 [16]): Active; Activity (PC-3 [17]): 8.94%; Activity (PC-3 [18]): Active; IC50 (BT-549 [19]): 8.72 µM; Activity (PC-3 [30]): 10.04%; Ratio IC50 (MDA-MB-231 [20]): 1.4; IC50 [21]: 8.81 µM; Activity (PC-3 [22]): Active; Activity (PC-3 [23]): Active; Activity (PC-3 [31]): 5.99%; Activity (PC-3 [24]): 3.46%; Activity (PC-3 [25]): 58.47%; IC50 (A549): 8.01 µM; Activity (PC-3 [26]): 6.2%; Activity (PC-3 [27]): 27.04%

Reference: ChEMBL document CHEMBL3994605, “Synthesis and biological evaluation of curcumin inspired indole analogues as tubulin polymerization inhibitors” (Eur J Med Chem, 2017)
